In data set [1] the target is T1, Heat shock protein HSP90 (Homo sapiens) (UniProt P07900+P08238). Put plainly: Inhibition of HSP90 C-terminal in human MCF7 cells assessed as reduction in ERK protein expression incubated for 24 hrs by Western blot method. The data set is classed as cell-based. In outline:
(§1)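 MCF7 cells incubated 24 h with various concentrations, then client protein levels read by Western blot. β-Actin served as loading control. AT13387 (1.0 µM), an N-terminal Hsp90 inhibitor, was the positive control.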

Data set [2] concerns MCF7. The data set can be described thus: Induction of apoptosis in human MCF7 cells assessed as necrotic cells level at 5 uM incubated for 24 hrs by Annexin V-FITC and propidium iodide staining based flow cytometry (reference value: 0.51%). It counts as functional. On the technique in general: A flow cytometer gives signals particle by particle.
Data set [3] relates to MCF7. Put plainly: Induction of apoptosis in human MCF7 cells assessed as late apoptotic cells level at 2.5 uM incubated for 24 hrs by Annexin V-FITC and propidium iodide staining based flow cytometry (reference value: 4.19%). It counts as functional.
Data set [4] deals with 4T1. Put plainly: Antitumor activity against mouse 4T1 cells implanted in BALB/c mouse assessed as inhibition of lung metastasis at 10 mg/kg/day, ip for 2 weeks measured every 2 days by H and E staining. The data set is classed as functional, organism-based. In outline: (§2)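 4T1 tumor-bearing BALB/c mice were dosed ip daily for 2 weeks with vehicle, 10 or 30 mg/kg, starting at mean tumor volume 50 mm³. Lung tissue was then examined for metastasis.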

Data set [5] concerns MCF7. Put plainly: Induction of apoptosis in human MCF7 cells assessed as early apoptotic cells level at 10 uM incubated for 24 hrs by Annexin V-FITC and propidium iodide staining based flow cytometry (reference value: 1.93%). It counts as functional.
Data set [6] has as its system MCF7. The data set can be described thus: Induction of apoptosis in human MCF7 cells assessed as necrotic cells level at 10 uM incubated for 24 hrs by Annexin V-FITC and propidium iodide staining based flow cytometry (reference value: 0.51%). It counts as functional.
The target in data set [7] is T1, Heat shock protein HSP90 (Homo sapiens). The data set can be described thus: Inhibition of HSP90 C-terminal in human MCF7 cells assessed as reduction in Akt protein expression incubated for 24 hrs by Western blot method. It counts as cell-based. In outline: as §1
Background: A western blot detects proteins with antibodies after separation by electrophoresis.

Data set [8] relates to MCF7. The data set can be described thus: Induction of apoptosis in human MCF7 cells assessed as early apoptotic cells level at 2.5 uM incubated for 24 hrs by Annexin V-FITC and propidium iodide staining based flow cytometry (reference value: 1.93%). It counts as functional.
For data set [9], the system named is Mus musculus. The data set can be described thus: Toxicity in BALB/c mouse implanted with mouse 4T1 cells assessed as induction of body weight loss at 30 mg/kg/day, ip for 2 weeks measured every 2 days. It counts as organism-based. The note with it: in vivo. In outline: (§3)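 4T1 tumor-bearing BALB/c mice were given vehicle, 10 or 30 mg/kg ip daily for 2 weeks from mean tumor volume 50 mm³. Body weight was monitored during treatment.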

In data set [10] the test system is Mus musculus. The data set can be described thus: Toxicity in BALB/c mouse implanted with mouse 4T1 cells assessed as induction of body weight loss at 10 mg/kg/day, ip for 2 weeks measured every 2 days. The data set is classed as organism-based. The note with it: in vivo. In outline: as §3
For another data set, the system named is SK-BR-3. Put plainly: Antiproliferative activity against human SKBR3 cells incubated for 72 hrs by MTT assay. It counts as functional, cell-based. The note with it: SK-BR-3, 72 h. In outline: (§4)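 MTT antiproliferation assay in MCF7 and SKBr3 breast cancer cells; IC50 determined.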
For orientation: Tetrazolium assays rely on reduction of a dye to a coloured formazan, in cell work by metabolically active cells.

Data set [11] relates to 4T1. Put plainly: Antitumor activity against mouse 4T1 cells implanted in BALB/c mouse assessed as inhibition of tumor growth at 10 mg/kg/day, ip for 2 weeks measured every 2 days. The data set is classed as functional. The following applies: 4T1, ip, read-out: TGI. In outline:
(§5)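 BALB/c mice bearing 4T1 breast tumors were dosed ip daily for 2 weeks with vehicle, 10 or 30 mg/kg, starting once mean tumor volume reached 50 mm³. Tumor diameters were measured every two days; TGI derived.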

The subject of data set [12] is 4T1. Put plainly: Antitumor activity against mouse 4T1 cells implanted in BALB/c mouse assessed as inhibition of tumor growth at 30 mg/kg/day, ip for 2 weeks measured every 2 days. The following applies: 4T1, ip, read-out: TGI. The data set is classed as functional. In outline:
as §5

Data set [13] has as its system MCF7. The data set can be described thus: Induction of apoptosis in human MCF7 cells assessed as viable cells level at 2.5 uM incubated for 24 hrs by Annexin V-FITC and propidium iodide staining based flow cytometry (reference value: 93.37%). It counts as functional.
In data set [14] the test system is MCF7. Put plainly: Induction of heat shock response in human MCF7 cells assessed as effect on HSP90 protein expression at 1 to 10 uM incubated for 24 hrs by Western blot method. The note with it: mcf7, 24 h. It counts as cell-based. In outline: as §1
Data set [15] relates to MCF7. The data set can be described thus: Induction of apoptosis in human MCF7 cells assessed as early apoptotic cells level at 5 uM incubated for 24 hrs by Annexin V-FITC and propidium iodide staining based flow cytometry (reference value: 1.93%). The data set is classed as functional.
The nature of data set [16]: Intrinsic aqueous solubility of the compound. The data set is classed as physicochemical. In outline:
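Intrinsic aqueous solubility determined on a Gemini Profiler instrument.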

Data set [17] has as its system MCF7. Put plainly: Antiproliferative activity against human MCF7 cells incubated for 72 hrs by MTT assay. The data set is classed as functional, cell-based. The following applies: MCF7, 72 h. In outline:
as §4

A short description of data set [18]: Permeability coefficient of the compound at pH 7.4 by double-sink PAMPA. It counts as ADME. The following applies: read-out: permeability. In outline: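 Double-sink PAMPA at pH 7.4 on a PAMPA Explorer instrument; Pe reported as mean ± SD, n = 3.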
Data set [19] deals with MCF7. The data set can be described thus: Induction of apoptosis in human MCF7 cells assessed as viable cells level at 10 uM incubated for 24 hrs by Annexin V-FITC and propidium iodide staining based flow cytometry (reference value: 93.37%). The data set is classed as functional.
Data set [20] relates to MCF7. The data set can be described thus: Induction of apoptosis in human MCF7 cells assessed as late apoptotic cells level at 5 uM incubated for 24 hrs by Annexin V-FITC and propidium iodide staining based flow cytometry (reference value: 4.19%). The data set is classed as functional.
Data set [21] is described as follows: Distribution coefficient, log D of the compound at pH 7.4. It counts as physicochemical. The following applies: octanol/water. In outline: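 Log D at pH 7.4 measured on a PULSE platform.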
In data set [22] the test system is MCF7. The data set can be described thus: Induction of heat shock response in human MCF7 cells assessed as effect on HSP70 protein expression at 1 to 10 uM incubated for 24 hrs by Western blot method. The note with it: mcf7, 24 h. The data set is classed as cell-based. In outline: as §1
Data set [23] relates to MCF7. The data set can be described thus: Induction of apoptosis in human MCF7 cells assessed as viable cells level at 5 uM incubated for 24 hrs by Annexin V-FITC and propidium iodide staining based flow cytometry (reference value: 93.37%). It counts as functional.
The subject of data set [24] is MCF7. Put plainly: Induction of apoptosis in human MCF7 cells assessed as necrotic cells level at 2.5 uM incubated for 24 hrs by Annexin V-FITC and propidium iodide staining based flow cytometry (reference value: 0.51%). The data set is classed as functional.
The target in data set [25] is T1, Heat shock protein HSP90 (Homo sapiens). Put plainly: Inhibition of HSP90 C-terminal in human MCF7 cells assessed as reduction in CDK6 protein expression incubated for 24 hrs by Western blot method. The data set is classed as cell-based. In outline: as §1
Data set [26] has as its system MCF7. Put plainly: Inhibition of cell migration in human MCF7 cells incubated for 24 hrs by wound healing assay. The data set is classed as functional, cell-based. In outline: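 Wound healing in MCF7 cells: the monolayer was scratched with a 200 µL sterile pipette tip, treated 24 h at various concentrations, then imaged.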
Data set [27] deals with 4T1. The data set can be described thus: Antitumor activity against mouse 4T1 cells implanted in BALB/c mouse assessed as inhibition of lung metastasis at 30 mg/kg/day, ip for 2 weeks measured every 2 days by H and E staining. It counts as functional, organism-based. In outline: as §2
Data set [28] relates to MCF7. The data set can be described thus: Induction of apoptosis in human MCF7 cells assessed as late apoptotic cells level at 10 uM incubated for 24 hrs by Annexin V-FITC and propidium iodide staining based flow cytometry (reference value: 4.19%). The data set is classed as functional.
Data set [29] concerns MCF7. Put plainly: Growth inhibition of human MCF7 cells at 50 uM incubated for 72 hrs by MTT assay. The data set is classed as functional. The note with it: MCF7, 72 h, read-out: GI. In outline: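 MTT screen in MCF7 cells at a single concentration of 50 µM; growth inhibition rate recorded.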
For data set [30], the target named is T1, Heat shock protein HSP90 (Homo sapiens). Put plainly: Inhibition of HSP90 C-terminal in human MCF7 cells assessed as reduction in ERK protein expression at 5 to 20 uM incubated for 24 hrs by Western blot method. It counts as cell-based. In outline:
as §1

For data set [31] the target is unchanged. The data set can be described thus: Inhibition of HSP90 C-terminal in human MCF7 cells assessed as reduction in Akt protein expression at 5 to 20 uM incubated for 24 hrs by Western blot method. The data set is classed as cell-based. In outline: as §1
The target is the same in data set [32]. Put plainly: Inhibition of HSP90 C-terminal in human MCF7 cells assessed as reduction in CDK6 protein expression at 5 to 20 uM incubated for 24 hrs by Western blot method. It counts as cell-based. In outline: as §1

≈ marks a conversion by molar mass, not a printed value. Calls of active or inactive are those of the source. No cut-off for these calls is given here.

Take `Cc1cc(NCCN2CCCCC2)nc2ccc(NC(=O)c3ccc(Cl)c(Cl)c3)cc12`: the inhibition entry (in [1]; in data set [7]; in data set [25]; in the data set on MCF7 [26]) was “Dose-dependent effect” in each case. The Activity with MCF7 [2] is recorded as 3.13%; with MCF7 [3], 4.33%; in the data set on MCF7 [5], 20.22%; in the data set on MCF7 [6], 5.5%; with MCF7 [8], 1.57%; with Mus musculus [9], “Non-Toxic”. For the same compound, the Activity result was “Non-Toxic” with Mus musculus [10]; 93.3% with MCF7 [13]; “Non-Toxic” with MCF7 [14]; 5.21% in the data set on MCF7 [15]; 42.69% in the data set on MCF7 [19]; 12.8% with MCF7 [20]. Also, the Activity result with MCF7 [22] was “Non-Toxic”; in the data set with MCF7 [23], 78.86%; with MCF7 [24], 0.8%; in the data set on MCF7 [28] it was 31.59%. Further, the inhibition result in the data set with 4T1 [4] and in the data set on 4T1 [27] was “Active” in each case. Besides, the IC50 in the data set on SK-BR-3 was found to be 1.8 µM; in the data set with MCF7 [17] it was 1.19 µM. For the same compound, in the data set with 4T1 [11], the inhibition in vivo at 10 mg/kg/day amounted to 26%. In addition, the inhibition in vivo at 30 mg/kg/day in the data set on 4T1 [12] stood at 47%. The compound further showed a solubility in data set [16] of 70.8 µg/mL (≈ 155 µM). Moreover, the Papp in data set [18] amounted to 47.3 ×10⁻⁶ cm/s. Besides, in [21], the logD was determined as 2.72.

Consider `Cc1oc2ncn(CC(C)C)c(=O)c2c1C(=O)Nc1ccc(C(=O)NCCN2CCCC2)nc1`, for which the inhibition of growth at 50 µM in the data set on MCF7 [29] is 90.4%. The inhibition result in data set [30], in [31] and in data set [32] was “inactive” each time. The half-maximal inhibitory concentration (IC50) came out at 8.09 µM in the data set on SK-BR-3 and 8.41 µM with MCF7 [17].

Take `CCN1CCN(c2cc(C)c3cc(NC(=O)c4cccc(OC)c4)ccc3n2)CC1`: in the data set with MCF7 [29], the inhibition of growth at 50 µM was 96.9%. Moreover, the inhibition result in [30], in data set [31] and in [32] was “Active” throughout. Further, the IC50 came out at 3.33 µM in the data set on SK-BR-3 and 4.86 µM in the data set with MCF7 [17].

As for `CCN(CC)CCOC(=O)c1ccc(NC(=O)C2=CC3C(c4ccccc4F)=NN(C)C3S2)cc1` (configuration not stated), the inhibition of growth at 50 µM with MCF7 [29] was found to be 99.6%. In addition, the inhibition entry in [30], in data set [31] and in data set [32] was “inactive” throughout. The IC50 in the data set on SK-BR-3 was 4.99 µM; with MCF7 [17], 5.38 µM.

For orientation: IC50 means the concentration at which inhibition is half-maximal. Read a high IC50 as lower potency. For orientation: solubility means the concentration that dissolves in the medium under given conditions. Read a low solubility as little dissolved substance. What is called logD is lipophilicity at a set pH, counting ionised and neutral species.

The values above are taken from ChEMBL document CHEMBL4130484, “Identification and optimization of novel 6-acylamino-2-aminoquinolines as potent Hsp90 C-terminal inhibitors” (Eur J Med Chem, 2017).
